From ChEMBL document CHEMBL3244186, “Synthesis and evaluation of the thiosemicarbazone, dithiocarbazonate, and 2'-pyrazinylhydrazone of pyrazinecarboxaldehyde as agents for the treatment of iron overload” (J Med Chem, 1979)

How the values were obtained:
[1] = tested on: Mus musculus; assay: Iron chelating activity in iron-overloaded BDF1 mouse assessed as iron level in heart at 125 mg/kg, ip treated from day 8 to 13 after erythrocyte suspension injection on day 1, 3 and 5 by atomic absorption spectroscopic analysis; assay type: functional; details: route intraperitoneal
How it was run: (§1)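 Iron-loaded male BDF1 mice (10 per group) given ip drug in EtOH/Tween 80/saline vehicle daily on days 8-13. On day 15, under Et2O, mice were exsanguinated. Organs were washed, frozen, thawed, weighed and homogenized in 0.014 M NaCl made with iron-free water; supernatant iron was measured by AAS, as μg/mouse. Mean ± SD; t test versus iron-loaded vehicle control.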

[2] = Iron chelating activity assessed as removal of [59]-Fe from [59]-Fe-labeled transferrin at 1 mM measured per hr by spectrometric analysis; assay type: physicochemical; details: 1000 µM
How it was run: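 About 10^6 cpm of 59Fe-labeled transferrin in 1.0 mL of 0.1 M Hepes (pH 7.00), inside a dialysis sack, dialyzed at room temperature against 25.0 mL of 1.00 mM ligand in the same buffer. Dialysate aliquots of 1.00 mL taken at intervals were gamma-counted (800-1400 keV window). Initial release rates were derived from these counts.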

[3] = Iron chelating activity assessed as removal of iron from ferritin after 20 hrs by atomic absorption spectrophotometric analysis; assay type: physicochemical
How it was run: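 Ferritin holding 1.34 mg total Fe was dialyzed at room temperature against 25.0 mL of 1.00 mM ligand solution. Iron in the dialysate was measured by atomic absorption spectroscopy at 20 h.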

[4] = tested on: Mus musculus; assay: Iron chelating activity in iron-overloaded BDF1 mouse assessed as transferrin saturation at 125 mg/kg, ip treated from day 8 to 13 after erythrocyte suspension injection on day 1, 3 and 5 relative to control; assay type: functional; details: route intraperitoneal
How it was run: (§2)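 Iron-loaded male BDF1 mice (10 per group) received ip drug daily on days 8-13, with non-loaded and iron-loaded vehicle-treated control groups. On day 15, blood collected by cardiac puncture under Et2O was pooled per group. Percent transferrin saturation was measured with a standard hematologic kit.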

[5] = tested on: Mus musculus; assay: Iron chelating activity in iron-overloaded BDF1 mouse assessed as daily urinary iron level at 125 mg/kg, ip treated from day 8 to 13 after erythrocyte suspension injection on day 1, 3 and 5 by atomic absorption spectroscopic analysis; assay type: functional, Urine; details: route intraperitoneal
[6] = tested on: Mus musculus; assay: Iron chelating activity in iron-overloaded BDF1 mouse assessed as iron level in lung at 125 mg/kg, ip treated from day 8 to 13 after erythrocyte suspension injection on day 1, 3 and 5 by atomic absorption spectroscopic analysis; assay type: functional; details: route intraperitoneal; how it was run: as §1
[7] = tested on: Mus musculus; assay: Iron chelating activity in iron-overloaded BDF1 mouse assessed as iron level in spleen at 125 mg/kg, ip treated from day 8 to 13 after erythrocyte suspension injection on day 1, 3 and 5 by atomic absorption spectroscopic analysis; assay type: functional; details: route intraperitoneal; how it was run: as §1
[8] = tested on: Mus musculus; assay: Iron chelating activity in iron-overloaded BDF1 mouse assessed as iron level in liver at 125 mg/kg, ip treated from day 8 to 13 after erythrocyte suspension injection on day 1, 3 and 5 by atomic absorption spectroscopic analysis; assay type: functional; details: route intraperitoneal; how it was run: as §1
[9] = Binding affinity to Fe(NO3)3 assessed as stability constant; assay type: physicochemical
How it was run: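 Minimum stability constant and stoichiometry were found by continuous variation (Job plot). Metal and ligand solutions stood 1 h and were then diluted with 50 mM barbital buffer (pH 7.4) containing 0.100 M KNO3. Visible absorbance at λmax was read at several times to confirm equilibrium. Absorbance was plotted against metal/(metal + ligand).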

[10] = tested on: Mus musculus; assay: Iron chelating activity in iron-overloaded BDF1 mouse assessed as iron level in heart at 40 mg/kg, ip treated from day 8 to 13 after erythrocyte suspension injection on day 1, 3 and 5 by atomic absorption spectroscopic analysis; assay type: functional; details: route intraperitoneal; how it was run: as §1
[11] = tested on: Mus musculus; assay: Iron chelating activity in iron-overloaded BDF1 mouse assessed as daily urinary iron level at 40 mg/kg, ip treated from day 8 to 13 after erythrocyte suspension injection on day 1, 3 and 5 by atomic absorption spectroscopic analysis; assay type: functional, Urine; details: route intraperitoneal
[12] = tested on: Mus musculus; assay: Iron chelating activity in iron-overloaded BDF1 mouse assessed as transferrin saturation at 80 mg/kg, ip treated from day 8 to 13 after erythrocyte suspension injection on day 1, 3 and 5 relative to control; assay type: functional; details: route intraperitoneal; how it was run: as §2
[13] = tested on: Mus musculus; assay: Iron chelating activity in iron-overloaded BDF1 mouse assessed as iron level in lung at 80 mg/kg, ip treated from day 8 to 13 after erythrocyte suspension injection on day 1, 3 and 5 by atomic absorption spectroscopic analysis; assay type: functional; details: route intraperitoneal; how it was run: as §1
[14] = tested on: Mus musculus; assay: Iron chelating activity in iron-overloaded BDF1 mouse assessed as daily urinary iron level at 80 mg/kg, ip treated from day 8 to 13 after erythrocyte suspension injection on day 1, 3 and 5 by atomic absorption spectroscopic analysis; assay type: functional, Urine; details: route intraperitoneal
[15] = Binding affinity to Fe(NO3)3 assessed as stability constant at pH 7.5 after 1 hr; assay type: physicochemical; details: pH 7.5, 1 h
[16] = tested on: Mus musculus; assay: Iron chelating activity in iron-overloaded BDF1 mouse assessed as iron level in lung at 40 mg/kg, ip treated from day 8 to 13 after erythrocyte suspension injection on day 1, 3 and 5 by atomic absorption spectroscopic analysis; assay type: functional; details: route intraperitoneal; how it was run: as §1
[17] = Binding affinity to FeSO4 assessed as stability constant at pH 7.5 after 1 hr; assay type: physicochemical; details: pH 7.5, 1 h
[18] = tested on: Mus musculus; assay: Iron chelating activity in iron-overloaded BDF1 mouse assessed as iron level in spleen at 40 mg/kg, ip treated from day 8 to 13 after erythrocyte suspension injection on day 1, 3 and 5 by atomic absorption spectroscopic analysis; assay type: functional; details: route intraperitoneal; how it was run: as §1
[19] = tested on: Mus musculus; assay: Iron chelating activity in iron-overloaded BDF1 mouse assessed as iron level in heart at 80 mg/kg, ip treated from day 8 to 13 after erythrocyte suspension injection on day 1, 3 and 5 by atomic absorption spectroscopic analysis; assay type: functional; details: route intraperitoneal; how it was run: as §1
[20] = tested on: Mus musculus; assay: Iron chelating activity in iron-overloaded BDF1 mouse assessed as transferrin saturation at 40 mg/kg, ip treated from day 8 to 13 after erythrocyte suspension injection on day 1, 3 and 5 relative to control; assay type: functional; details: route intraperitoneal; how it was run: as §2
[21] = tested on: Mus musculus; assay: Iron chelating activity in iron-overloaded BDF1 mouse assessed as iron level in spleen at 80 mg/kg, ip treated from day 8 to 13 after erythrocyte suspension injection on day 1, 3 and 5 by atomic absorption spectroscopic analysis; assay type: functional; details: route intraperitoneal; how it was run: as §1
[22] = tested on: Mus musculus; assay: Iron chelating activity in iron-overloaded BDF1 mouse assessed as iron level in liver at 40 mg/kg, ip treated from day 8 to 13 after erythrocyte suspension injection on day 1, 3 and 5 by atomic absorption spectroscopic analysis; assay type: functional; details: route intraperitoneal; how it was run: as §1
[23] = tested on: Mus musculus; assay: Iron chelating activity in iron-overloaded BDF1 mouse assessed as iron level in liver at 80 mg/kg, ip treated from day 8 to 13 after erythrocyte suspension injection on day 1, 3 and 5 by atomic absorption spectroscopic analysis; assay type: functional; details: route intraperitoneal; how it was run: as §1

Compound: CC(=O)N(O)CCCCCNC(=O)CCC(=O)N(O)CCCCCNC(=O)CCC(=O)N(O)CCCCCN [DEFEROXAMINE]
- Activity [1]: 9.4 µg
- Activity [2]: 1%
- Activity [3]: 25.2 µM
- Activity [4]: 75%
- Activity [5]: 3 µg
- Activity [6]: 16.4 µg
- Activity [7]: 19.2 µg
- Activity [8]: 132 µg
- Activity [9]: 30.6

Compound: O=c1cccccc1O [TROPOLONE]
- Activity [2]: 19.7%
- Activity [3]: 4.1 µM
- Activity [9]: 10.5

Compound: S=C([S-])N/N=C/c1cnccn1.[Na+]
- Activity [10]: 8.5 µg
- Activity [2]: 0.4%
- Activity [11]: 1.4 µg
- Activity [3]: 48.8 µM
- Activity [12]: 27%
- Activity [13]: 17.7 µg
- Activity [14]: 5.5 µg
- Activity [15]: > 25
- Activity [16]: 14.8 µg
- Activity [17]: > 17
- Activity [18]: 14 µg
- Activity [19]: 10.6 µg
- Activity [20]: 51%
- Activity [21]: 18.6 µg
- Activity [22]: 193 µg
- Activity [23]: 176 µg
